Test: 3-T MRI of gadofluorine M uptake in atherosclerotic-like lesions
Type: in vivo, rabbit
Settings: T1-weighted MRI 1 h after i.v. 0.5 μmol/kg
Method in brief: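 Rabbits had right femoral artery injury by air desiccation, then balloon angioplasty. The contralateral uninjured femoral artery served as control. Rabbits were imaged at 4–6 wk post-desiccation (n = 9), 3 wk post-angioplasty (n = 6) and 4 wk later (n = 4). 3-T T1-weighted turbo-spin-echo imaging (TR/TE 600/12 ms) was run 1 h after i.v. non-receptor-specific plaque-targeting contrast agent.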

CC(C(=O)NCC(=O)NCCCC[C@H](NC(=O)CO[C@H]1O[C@H](CO)[C@@H](O)[C@H](O)[C@@H]1O)C(=O)N1CCN(S(=O)(=O)C(F)(F)C(F)(F)C(F)(F)C(F)(F)C(F)(F)C(F)(F)C(F)(F)C(F)(F)F)CC1)N1CCN(CC(=O)O)CCN(CC(=O)O)CCN(CC(=O)O)CC1 (some centres unmarked) [gadofluorine M]
MRI uptake in control arteries: no gadofluorine M uptake | MRI signal / uptake in injured vessels (all rabbits at all TPs): increased signal
